Test results reported in ChEMBL document CHEMBL2321688, “Acyclic nucleoside phosphonates containing a second phosphonate group are potent inhibitors of 6-oxopurine phosphoribosyltransferases and have antimalarial activity” (J Med Chem, 2013).

Assays:
[1] = Cytotoxicity against thioguanine-resistant human C32TG cells harboring HGPRT deletion mutant assessed as inhibition of cell proliferation after 4 days by Coulter counter analysis; type: cell-based
In short: (§1)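 Cell proliferation in human A549 lung carcinoma, C32 melanoma and C32-TG (thioguanine-resistant, HGPRT-deficient C32 mutant) cells. Seeded at 7,500 (A549) or 15,000 (C32, C32-TG) cells per well; serial compound dilutions added 24 hr later. Four days at 37 °C, then trypsinized and counted by Coulter Counter. CC50 = concentration giving 50% proliferation versus untreated cells, by extrapolation; mean ± SEM of two or three independent tests.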

[2] = Cytotoxicity against human C32 cells assessed as inhibition of cell proliferation after 4 days by Coulter counter analysis; type: cell-based; in short: as §1
[3] = Cytotoxicity against human A549 cells assessed as inhibition of cell proliferation after 4 days by Coulter counter analysis; type: cell-based; in short: as §1
Plasmodium falciparum [4] = assay: Antimalarial activity against wild type early trophozoite stage of Plasmodium falciparum D6 in human red blood cells assessed as [3H]hypoxanthine uptake after 96 hrs; type: functional, organism-based
In short: (§2)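 P. falciparum cultured in RPMI-1640-LPLF with 10% human plasma, sorbitol-synchronised; assay started with >90% rings at 0.5% parasitaemia, 2% haematocrit in hypoxanthine-free medium. Ten 2-fold serial dilutions for 96 h, [3H]-hypoxanthine (0.2 µCi/well) added at ~48 h. IC50 from non-linear regression of incorporation versus log concentration; three independent experiments, mean ± SD.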

Plasmodium falciparum [5] = assay: Antimalarial activity against chloroquine and pyrimethamine-resistant early trophozoite stage of Plasmodium falciparum W2 in human red blood cells assessed as [3H]hypoxanthine uptake after 96 hrs; type: functional, organism-based; in short: as §2
[6] = Inhibition of Plasmodium vivax N-terminal hexahistidine-tagged HGPRT
In short: (§3)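 N-terminal hexa-histidine tagged enzymes purified to homogeneity by IMAC. Ki from Hanes' plots with guanine fixed at 60 μM and PRib-PP varied (2-1000 μM) according to Km(app); one concentration of each inhibitor.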

[7] = Inhibition of Plasmodium falciparum HGXPRT
In short: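 PfHGXPRT purified by a published procedure. Ki from Hanes' plots with guanine fixed at 60 μM and PRib-PP varied (2-1000 μM) according to Km(app); one concentration of each inhibitor.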

[8] = biological target: T1, Hypoxanthine-guanine phosphoribosyltransferase (Homo sapiens, UniProt P00492); assay: Inhibition of human N-terminal hexahistidine-tagged HGPRT; in short: as §3
T1 sequence (P00492 whole entry): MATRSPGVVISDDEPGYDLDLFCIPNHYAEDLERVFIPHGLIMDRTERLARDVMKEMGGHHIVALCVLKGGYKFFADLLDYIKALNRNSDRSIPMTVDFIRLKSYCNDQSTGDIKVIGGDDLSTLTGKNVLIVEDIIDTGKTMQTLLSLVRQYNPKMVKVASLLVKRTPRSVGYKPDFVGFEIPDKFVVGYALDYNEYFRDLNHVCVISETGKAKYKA

Ki [8]	SMILES	CC50 at 96 h [1]	CC50 at 96 h [2]	CC50 at 96 h [3]	IC50 (Plasmodium falciparum [4])	IC50 (Plasmodium falciparum [5])	Ki [6]	Ki [7]
–	Nc1nc2c(ncn2CCOCCP(=O)(O)O)c(=O)[nH]1	> 300 µM	> 300 µM	> 300 µM	242 µM	–	–	–
–	CCCCCCCCCCCCCCCCOCCCOP(=O)(CCOCCn1cnc2c(=O)[nH]c(N)nc21)OCCCOCCCCCCCCCCCCCCCC	> 300 µM	> 300 µM	> 300 µM	59 µM	68 µM	–	–
–	CCCCCCCCCCCCCCCCOCCCOP(=O)(O)CCOCCn1cnc2c(=O)[nH]c(N)nc21	36 µM	61 µM	61 µM	7.6 µM	4.7 µM	–	–
–	CCOC(=O)[C@H](Cc1ccccc1)NP(=O)(COCC(COCP(=O)(N[C@@H](Cc1ccccc1)C(=O)OCC)N[C@@H](Cc1ccccc1)C(=O)OCC)Cn1cnc2c(=O)[nH]c(N)nc21)N[C@@H](Cc1ccccc1)C(=O)OCC	109 µM	130 µM	> 300 µM	9.7 µM	7.1 µM	–	–
–	CCOC(=O)[C@H](Cc1ccccc1)NP(=O)(COCC(COCP(=O)(N[C@@H](Cc1ccccc1)C(=O)OCC)N[C@@H](Cc1ccccc1)C(=O)OCC)Cn1cnc2c(=O)[nH]cnc21)N[C@@H](Cc1ccccc1)C(=O)OCC	55 µM	41 µM	101 µM	3.8 µM	4 µM	–	–
0.03 µM	Nc1nc2c(ncn2CC(COCP(=O)(O)O)COCP(=O)(O)O)c(=O)[nH]1	> 300 µM	> 300 µM	> 300 µM	–	–	0.6 µM	0.07 µM
1 µM	O=c1[nH]cnc2c1ncn2CC(COCP(=O)(O)O)COCP(=O)(O)O	–	–	–	–	–	2 µM	5 µM
0.6 µM	Nc1nc2c(ncn2CC(COCCP(=O)(O)O)OCCP(=O)(O)O)c(=O)[nH]1 (centres undefined)	–	–	–	–	–	0.7 µM	0.5 µM
37 µM	Nc1nc2c(ncn2C(COCP(=O)(O)O)COCP(=O)(O)O)c(=O)[nH]1	–	–	–	–	–	18 µM	2 µM
–	CCOC(=O)[C@H](C)NP(=O)(CCOCCn1cnc2c(=O)[nH]c(N)nc21)N[C@@H](C)C(=O)OCC	> 300 µM	> 300 µM	> 300 µM	42 µM	48 µM	–	–
